Screening results (PubChem)
An excerpt weighted towards active compounds, which were near 6.7% of everything screened.
T cruzi inh = T. cruzi replication inhibition | T. cruzi beta-gal in NIH3T3, luminescence, 90 h | inhibition, % (concentration not given with the values) | 300,000 compounds, 1.4% hits;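 active = mean inhibition across valid replicates above about 55%, limit read from the data; inconclusive = mean below that limit but half or more replicates reach it; inactive = mean below it, under half of replicates reach it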;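 also: signal also drops with host cell toxicity which is not excluded here; 0% = plate median of DMSO wells and 100% = zero luminescence signal; higher percent means less beta-gal luminescence so fewer parasites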
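Read-out: Parasite load inhibition, % | Test system: Mouse NIH/3T3 fibroblasts infected with β-gal-expressing T. cruzi Tulahuen C4 | Amount: 5,000 cells/well | Medium: DMEM, 2% fetal bovine serum | Signal: GalScreen β-gal luminescence, detergent lysis, 60 min | Timing: 3 h attach, ≥90 h co-culture | Also added: Tulahuen C4 trypomastigotes, 5000/well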
NR3A LBD binder = modulators (binders) of human NR3A ligand-binding domain; NR3A LBD differential scanning fluorimetry, Tm shift; 0% = protein alone, 100% = glycine-bound protein; Tm shift relative to glycine control, % at 25 µM; 340,000 compounds, 2.5% hits; AID 1259313;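 active = melting temperature shift of at least 10% of the positive control shift, at one fixed dose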
CSC inhib = blocks cancer stem cells. cancer stem cell-like cells viability, luminescence. inhibition, % at 7.5 µM. 300,000 compounds, 1.1% hits; in the data active = inhibition above about 75%; inconclusive = no clear call, values can overlap the other calls; tested in HMLE shEcad cells
PREPL inh = inhibitors of human prolyl oligopeptidase-like enzyme PREPL; AID 2751; recombinant PREPL, fluorescence polarization activity-based probe; inhibition, % at 5.96 µM; 320,000 compounds, 0.68% hits; Q4J6C6; in the data active = inhibition above about 43%;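 also: 0% = enzyme with DMSO and 100% = wells lacking enzyme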
Target sequence (Q4J6C6 whole entry, looked up): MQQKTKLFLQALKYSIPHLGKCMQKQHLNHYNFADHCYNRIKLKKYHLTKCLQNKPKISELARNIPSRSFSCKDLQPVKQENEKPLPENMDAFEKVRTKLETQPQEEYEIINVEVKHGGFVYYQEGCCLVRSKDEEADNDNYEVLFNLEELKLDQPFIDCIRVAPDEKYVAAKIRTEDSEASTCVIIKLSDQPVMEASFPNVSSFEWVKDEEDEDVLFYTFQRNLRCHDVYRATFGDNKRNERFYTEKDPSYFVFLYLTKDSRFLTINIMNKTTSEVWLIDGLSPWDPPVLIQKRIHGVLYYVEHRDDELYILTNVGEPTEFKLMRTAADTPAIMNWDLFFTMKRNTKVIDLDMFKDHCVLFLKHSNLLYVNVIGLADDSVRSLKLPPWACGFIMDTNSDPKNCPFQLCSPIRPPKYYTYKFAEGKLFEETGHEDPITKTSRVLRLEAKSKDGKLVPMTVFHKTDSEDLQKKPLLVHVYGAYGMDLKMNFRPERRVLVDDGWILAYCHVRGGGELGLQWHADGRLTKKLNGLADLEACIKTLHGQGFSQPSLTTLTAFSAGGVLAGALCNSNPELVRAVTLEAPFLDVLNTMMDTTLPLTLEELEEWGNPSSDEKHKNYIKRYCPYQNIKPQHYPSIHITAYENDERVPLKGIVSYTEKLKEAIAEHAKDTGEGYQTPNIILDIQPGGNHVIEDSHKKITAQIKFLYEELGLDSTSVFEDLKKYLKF
Beta cell apopt = blocks beta cell apoptosis | 300,000 compounds, 0.8% hits | INS-1E cytokine-induced death, ATP luminescence, 48 h; percent of positive-control rescue, neutral wells zero | protection from apoptosis, % (concentration not given with the values) | AID 435005;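 active = Every replicate reaches about 75%, or at least half do and their mean reaches it too, limit read from the data; inconclusive = At least half of replicates reach the limit but their mean does not; inactive = Under half of replicates reach the limit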;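 also: 0% = cytokine-treated negative control wells and 100% = positive control rescue; higher means more ATP so stronger rescue from cytokine killing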
CHOP inh = inhibitors of CHOP induction in ER stress response | CHO-K1 CHOP-promoter luciferase, tunicamycin-induced, 15-18 h | inhibition, % at 10 µM | 220,000 compounds, 3.8% hits | AID 2732;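 active = compounds that reduced the stress-induced luciferase reporter signal by more than about 70% of percent inhibition, limit read from the data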;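 also: 0% = tunicamycin plus vehicle and 100% = wells without tunicamycin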
Active calls of the source: *; ? = inconclusive; / = not tested or not shown.

SMILES	T cruzi inh	NR3A LBD binder	CSC inhib	PREPL inh	Beta cell apopt	CHOP inh
Fc1cc(NC(=S)NCc2ccc(CNC(=S)Nc3ccc(Cl)c(F)c3)cc2)ccc1Cl	46	94*	7	-10	16	84*
O=C(/C=C/c1ccccc1)NCCSCc1ccc(Cl)cc1	13	12*	-21	-35	-2	15
Cc1ccc(NC(=S)NCc2ccccc2)cc1[N+](=O)[O-]	-1	-11	-4	10	1	32
Cc1ccc(C2(C)NC(=O)N(CC(=O)Nc3c(C)n(C)n(-c4ccccc4)c3=O)C2=O)cc1 (configuration not stated)	10	-7	15	1	-4	-2
N#CC1=C(N)OC2=C(CCC/C2=C/c2ccoc2)C1c1ccoc1 (configuration not stated)	-14	/	/	/	/	-26
NS(=O)(=O)c1ccc(CNC(=O)c2ccc(Cl)c(S(=O)(=O)NCc3ccccc3)c2)cc1	/	-4	-20	-1	-6	/
CCOC(=O)c1ccc(NC(=O)c2ccc(NC(=O)c3ccccc3)cc2)cc1	-5	30*	-3	5	2	-9
COC(C(=O)Nc1ccnn1C1CCN(Cc2ccc(Cl)s2)CC1)c1ccccc1 (configuration not stated)	8	-1	-4	18	-3	/
COc1cccc(NC(=O)c2ccc3c(c2)OCO3)c1	-16	7	9	2	2	/
Cc1ccc(-c2nc(Nc3ccc(N4CCOCC4)cc3)c3ccccc3n2)cc1	18	7	90*	46*	2	-1
C=CCN=C1SCC(=O)N1S(=O)(=O)c1ccc(C)cc1	-11	1	10	7	-2	-17
Fc1cccc(F)c1/C=C/c1ccc2ccccc2n1	7	7	28	-5	6	46
O=C(CNC(=O)c1sc2ccccc2c1Cl)NC1CC1	-14	2	3	-2	-11	/
CCC(=O)N1CCC2(CC1)Oc1ccc(F)cc1C(=O)C21CC(c2ccccc2)=NO1 (configuration not stated)	-11	1	4	-4	-1	21
CN(C)C=NC(=O)c1cc(C(=O)c2ccc(Cl)cc2Cl)c[nH]1	-14	2	2	0	-7	40
COCC1CCN(Cc2cn[nH]c2-c2cc3ccccc3o2)C1 (configuration not stated)	69*	-1	26	13	2	-6
COc1ccc(C(=O)Nc2ccccc2)cc1NC(=O)c1ccc([N+](=O)[O-])cc1	61*	-7	-9	-5	11	/
CCOC(=O)c1c(C)oc2ccc(OCC(N)=O)cc12	-4	-9	-12	6	0	23
CCC(=O)Nc1nc2c(OC)ccc(OC)c2s1	-12	-1	-10	-3	-1	10
O=C(NC(=S)NC1CCCC1)c1ccccc1Br	-5	-1	-5	10	-4	83*
O=C(Nc1ccc(-c2nc3ccccc3[nH]2)cc1)c1ccco1	5	35*	20	7	8	-14
CC(C)Cn1c(CN2C(=O)c3ccccc3C2=O)nc2ccccc2c1=O	-3	20*	-6	1	-10	25
CCOC(=O)N1CCN(C(=O)c2ccc(CS(=O)c3ccccc3)o2)CC1 (configuration not stated)	-13	1	14	11	-3	/
Cc1cc(C)cc(-n2nnc(C(=O)NCc3ccccc3)c2N)c1	7	1	-6	3	-3	-1
NC(=O)c1sc(-c2ccsc2)cc1NS(=O)(=O)c1ccc(C(F)(F)F)cc1	-22	9	79*	10	13	-1
SMILES	T cruzi inh	NR3A LBD binder	CSC inhib	PREPL inh	Beta cell apopt	CHOP inh
CCOc1ccc2nc(NC(=S)NCc3ccccc3)sc2c1	49	19*	/	5	/	-39
O=C(O)CSc1ccc(NC(=O)Nc2ccccc2F)cc1	-11	10*	24	-1	6	-4
COCCN1Cc2cccc(C(=O)Nc3cccc(OC)c3)c2C1=O	10	19*	18	-7	1	-5
O=C(OCc1ccccc1)N1CCCC1/C=C/CN1CCOCC1 (configuration not stated)	-10	-1	-2	9	-20	-3
COc1ccc(CCN(Cc2ccccn2)C(=S)Nc2cccc(SC)c2)cc1OC	8	1	2	-7	1	-2
COc1ccccc1-c1nnc(Nc2nc3c(OC)cccc3s2)o1	63*	0	67	10	72	/
CN(C(=O)c1ccc(NC(=O)Cc2cccc(NC(=O)C3CCCN(C(=O)CCc4ccccc4)C3)c2)cc1)C1CCCC1 (configuration not stated)	/	22*	-12	-2	3	/
CCCN(CCC)c1nc(-c2ccccn2)nc2ccccc12	58*	-5	34	/	135*	/
